Series [1] is described as follows: Plasma concentration after oral aministration at 1 hr. (10 mg/kg). The settings on record: rat. The format is ADME, organism-based. Summed up: (§1)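 Rats were dosed orally at 10 mg/kg. Plasma drug concentrations were measured at 1, 2 and 4 h and reported in µM.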
The nature of series [2]: Plasma concentration after intravenous aministration at 30 min. (1 mg/kg, n=3). It is filed as ADME, organism-based. The settings on record: rat. Summed up: (§2)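 Rats dosed intravenously at 1 mg/kg (n = 3). Plasma drug concentrations were measured at 30 min and at 1 h (60 min) and reported in µM.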
Series [3] in a line: Plasma concentration after intravenous aministration at 60 min. (1 mg/kg, n=3). It is filed as ADME, organism-based. The following applies: rat. An outline of the steps:
as §2

Series [4] can be described thus: Plasma concentration after oral aministration at 4 hr. (10 mg/kg). It is filed as ADME, organism-based. The settings on record: rat. Summed up:
as §1

Series [5] is described as follows: Plasma concentration after oral aministration at 2 hr. (10 mg/kg). It is filed as ADME, organism-based. The settings on record: rat. Summed up: as §1
Series [6] addresses T1, Serine protease 1 (Bos taurus, UniProt P00760).
T1 sequence (P00760 whole entry): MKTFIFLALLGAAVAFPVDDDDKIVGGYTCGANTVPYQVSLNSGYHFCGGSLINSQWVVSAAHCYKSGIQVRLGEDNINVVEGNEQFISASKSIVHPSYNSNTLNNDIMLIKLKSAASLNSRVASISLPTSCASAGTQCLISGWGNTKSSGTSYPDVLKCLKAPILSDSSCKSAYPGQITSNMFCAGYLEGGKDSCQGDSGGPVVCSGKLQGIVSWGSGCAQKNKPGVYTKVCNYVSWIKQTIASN
Kind of series: Inhibitory constant against bovine trypsin for general specificity against serine proteases.

Series [7] concerns the target Prothrombin (Homo sapiens, UniProt P00734). Kind of series: Inhibitory constant against human coagulation factor II (thrombin) for selectivity within coagulation cascade.
The target in series [8] is Coagulation factor X (Homo sapiens, UniProt P00742). Nature of the series: Inhibitory constant against human coagulation factor Xa (fXa).
The nature of series [9]: Plasma concentration after intravenous aministration at 1hr, (1 mg/kg, n=3). The format is ADME, organism-based. The settings on record: rat. Summed up:
as §2

pKi: −log10 of the molar value.

As a reminder, the pKi is the negative decadic logarithm of the Ki, by convention in mol/L. The low end stands for a high Ki, the high end for a low Ki.

Sequence of Coagulation factor X (P00742 41-179 limits assumed): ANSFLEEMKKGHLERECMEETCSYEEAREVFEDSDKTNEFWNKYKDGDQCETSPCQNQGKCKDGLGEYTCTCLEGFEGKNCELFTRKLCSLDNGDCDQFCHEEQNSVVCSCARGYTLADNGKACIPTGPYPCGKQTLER
Sequence of Coagulation factor X (P00742 235-488 limits assumed): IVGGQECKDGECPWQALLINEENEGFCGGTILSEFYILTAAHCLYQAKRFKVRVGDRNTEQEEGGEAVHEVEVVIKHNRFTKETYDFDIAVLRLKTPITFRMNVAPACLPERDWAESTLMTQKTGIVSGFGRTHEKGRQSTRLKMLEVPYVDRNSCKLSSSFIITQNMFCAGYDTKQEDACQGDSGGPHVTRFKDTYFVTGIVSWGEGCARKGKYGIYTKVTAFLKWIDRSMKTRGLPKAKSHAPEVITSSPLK

With `CN1CCN=C1c1cccc(Oc2cc(C(=O)O)cc(Oc3cc(C(=N)N)ccc3O)n2)c1`, the concentration at 1 h was found to be 1400 nM in series [1] and 400 nM in series [3]. The concentration at 0.5 h in series [2] was found to be 1100 nM. In addition, the concentration at 4 h in [4] amounted to 100 nM. For the same compound, in [5], the concentration at 2 h was 200 nM.
As for `N=C(N)c1cccc(Oc2cc(C(=O)O)cc(Oc3cc(C(=N)N)ccc3O)n2)c1`, the pKi in [6] is 6.28; in series [7], 5.29; in series [8] it was 8.22. In series [2], the concentration at 0.5 h worked out at 1900 nM.
`N=C(N)c1cccc(Oc2cc(C(=O)O)cc(Oc3cccc(C(=N)N)c3)n2)c1` yielded a concentration at 0.5 h in series [2] of 800 nM.
For the compound `Cc1c(F)c(Oc2cccc(Nc3ccccc3)c2)nc(Oc2cccc(C(=N)N)c2)c1F`, the pKi in [6] is below 5.30; in series [7], 5.42; in series [8], 5.74.
On the same counts, the results for `COc1ccc(N(C)C)cc1Oc1nc(Oc2cccc(C(=N)N)c2)c(F)c(C)c1F` are below 5.30, 5.66 and below 5.30.
On the same counts, the results for `CCNc1cccc(Oc2nc(Oc3cccc(C(=N)N)c3)c(F)c(C)c2F)c1` are 5.57, below 5.30 and 6.28.
On the same counts, the results for `Cc1c(F)c(Oc2cccc(C(=N)N)c2)nc(Oc2cccc([S+]([O-])N(C)C)c2)c1F` (centres undefined) are 5.62, below 5.30 and 6.14.
As to `CCOC(=O)Cc1cccc(Oc2nc(Oc3cccc(C(=N)N)c3)c(F)c(C)c2F)c1`, the pKi in series [6] was below 5.30; in [7], below 5.30; in [8] it was 6.09.
Consider `CN(C)C(=O)c1cccc(Oc2cc(C(=O)O)cc(Oc3cc(C(=N)N)ccc3O)n2)c1`, for which the pKi in series [6] was 6.82; in [7] it was 6.31; in [8], 8.51.
Consider `Cc1c(F)c(Oc2cccc(CC(=O)O)c2)nc(Oc2cccc(C(=N)N)c2)c1F`, for which the pKi in [6], in series [7] and in series [8] was below 5.30 throughout.
For the compound `CCOC(=O)c1cccc(Oc2nc(Oc3cccc(C(=N)N)c3)c(F)c(C)c2F)c1`, the figures for the negative-log Ki (pKi) in series [6], in [7] and in [8] were below 5.30, below 5.30 and 5.28, respectively.
In [2], `N=C(N)c1ccc(O)c(Oc2cc(C(=O)O)cc(Oc3cccc(C4=NCCN4)c3)n2)c1` registered a concentration at 0.5 h of 3000 nM. In addition, the concentration at 1 h in series [9] came to 1400 nM.
Turning to `Cc1c(F)c(Oc2cccc(C(=N)N)c2)nc(Oc2cccc(C(O)C(=O)N(C)C)c2)c1F` (centres undefined), the results for the pKi in series [6], in series [7] and in series [8] were 5.48, below 5.30 and 5.66, respectively.
The like results for `CC1(C)CNC(c2cccc(Oc3cc(C(=O)O)cc(Oc4cc(C(=N)N)ccc4O)n3)c2)=N1` were, in that order, 5.85, below 5.30 and 6.09.
The like results for `Cc1c(F)c(Oc2cccc(C(=N)N)c2)nc(Oc2cccc(C(=O)N3CCCC3)c2)c1F` were, in that order, 5.55, below 5.30 and 6.66.
The like results for `Cc1c(F)c(Oc2cccc(N(C)C)c2)nc(Oc2cc(C(=N)N)ccc2N)c1F` were, in that order, 6.40, 6.52 and 7.19.
Regarding `Cc1c(F)c(Oc2cccc(C(=N)N)c2)nc(Oc2cccc(C(=O)N3CCOCC3)c2)c1F`, the negative logarithm of the Ki (pKi) in series [6] is below 5.30; in [7], below 5.30; in series [8] it was 5.85.
With `Cc1c(Oc2nc(Oc3cccc(C(=N)N)c3)c(F)c(C)c2F)cccc1N(C)C`, the results for the pKi in series [6], in series [7] and in [8] were 5.30, 6.02 and 6.49, respectively.
The like results for `Cc1c(F)c(Oc2cccc(C(=N)N)c2)nc(Oc2cccc(N3CCOCC3)c2)c1F` were, in that order, 5.70, below 5.30 and 6.19.
On the same counts, the results for `Cc1c(F)c(Oc2cccc(CC(N)=O)c2)nc(Oc2cccc(C(=N)N)c2)c1F` are below 5.30, below 5.30 and 6.55.
The like results for `Cc1c(F)c(Oc2cccc(CC(=O)N(C)C)c2)nc(Oc2cccc(C(=N)N)c2)c1F` were, in that order, 5.38, below 5.30 and 6.34.
With `Cc1c(F)c(Oc2cccc(OC(F)(F)F)c2)nc(Oc2cccc(C(=N)N)c2)c1F`, the pKi in [6] was below 5.30; in series [7] it was below 5.30; in series [8] it was 5.74.
With `Cc1c(F)c(Oc2cccc(C(=N)N)c2)nc(Oc2cccc([N+](=O)[O-])c2)c1F`, the pKi in series [6] was below 5.30; in series [7] it was below 5.30; in series [8], 5.60.
On to `COc1cc(Oc2nc(Oc3cccc(C(=N)N)c3)c(F)c(C)c2F)cc(C(=O)N(C)C)c1`, for which the values for the pKi in series [6], in series [7] and in [8] were 6.12, below 5.30 and 6.85, respectively.
`COc1c(O)cc(C(=N)N)cc1Oc1nc(Oc2cccc(C(=O)N(C)C)c2)c(F)c(C)c1F`: the results for the pKi in series [6], in series [7] and in [8] were below 5.30, below 5.30 and 6.80, respectively.
For the compound `Cc1c(F)c(Oc2cccc(CN)c2)nc(Oc2cccc(C(=N)N)c2)c1F`, the figures for the pKi in [6], in series [7] and in series [8] were 5.54, below 5.30 and 5.85, respectively.
In turn, `Cc1c(F)c(Oc2cccc(C(=N)N)c2)nc(Oc2cccc(C(=N)N)c2)c1F` came in with a concentration at 0.5 h in series [2] of 100 nM.
